A short description of assay [1]: OD615 S. cerevisiae growth inhibition, permissive medium, pilot counter-assay, permissive growth control for S. cerevisiae lifespan shortening project (AID 705;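 active = growth inhibition above 25% in both replicates, a cutoff set 3 SD above the mean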). The settings on record: OD615, 24 h, at 10 µM, hits give high values. The procedure, abridged: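 System: Engineered DeaD yeast | Buffer or medium: SC raffinose/galactose permissive medium | Incubation: Cells pre-grown 4 h, then 24 h compound exposure, 30 °C humidified | Measured by: Absorbance (optical density) at 615 nm | Read-out: Reduction in yeast growth (OD615)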

A short description of assay [2]: Restrictive medium S. cerevisiae growth inhibition, OD615, pilot screen of yeast lifespan reduction project, restrictive growth control (AID 706;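 active = growth inhibition above a set limit, 3 SD over mean compound inhibition, in both replicates, cut at about 43% in these data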;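 also: modified DeaD lifespan yeast strain shifted to restrictive glucose medium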). The settings on record: OD615, 48 h, at 10 µM, hits give high values. The procedure, abridged: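 Material: modified S. cerevisiae; Medium: glucose-based CSMM-D restrictive medium; Compound dosing: one concentration, 10 µM final, 0.25% DMSO; Incubation: 48 h compound exposure at 30 °C; Measured by: OD615.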

Assay [3] can be described thus: viability gain of MRP-1-high H69AR cells under doxorubicin, pilot screen, MRP-1 activator project, CellTiter-Glo, duplicate (AID 807;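 active = viability increase at or above a cutoff of the median across tested compounds plus 3 SD, cut at about 8.5% in these data, passing the limit was not always enough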;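 also: compound pretreatment 18-22 h then 72 h combined with doxorubicin; 0% = doxorubicin alone and 100% = vehicle without doxorubicin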). The note with it: H69AR viability with doxorubicin, CellTiter-Glo luminescence; at 10 µM; hits give high values.
A short description of assay [4]: growth suppression of beta-catenin knockout HCT116, pilot screen, human colon tumor cells (AID 823;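 active = cell viability at or below a set limit in both duplicate runs, the limit being the all-compound median minus 4 SD, cut at about 23% in these data, passing the limit was not always enough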;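 also: 0% = wells killed by 20 µM Hyamine and 100% = untreated DMSO cell wells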). The note with it: CellTiter-Glo, 60 h, at 10 µM, hits give low values.
A short description of assay [5]: growth suppression of PTEN-deleted HCT116, pilot screen, cell-based, HCT116 clonal line, CellTiter-Glo (AID 824;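 active = viability at or below 27.92% in each of two runs, the all-compound median minus 4 SD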;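 also: 0% = 20 µM Hyamine control and 100% = vehicle cell control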). The settings on record: 60 h, at 10 µM, hits give low values.
Assay [6] is described as follows: inhibitors of the yeast RAM network, pilot screen, dse1pr::URA3 reporter, 5-FOA selection (AID 869;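 active = inhibition over a set limit, the all-compound mean plus 3 SD, in both replicate runs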;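 also: 0% = DMSO wells with no growth and 100% = 10 µM 1-NA-PP1 with full growth; RAM network block rescues cells from 5-FOA so hits raise OD615 growth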). The note with it: S. cerevisiae dse1pr::URA3 5-FOA growth, OD615, 2 d; at 10 µM; hits give high values; strain carries analog-sensitive mutant Cbk1 kinase.
Assay [7] is described as follows: RAM signaling pathway blockade in yeast – S. cerevisiae, Pdr1DBD-CYC8 efflux-inhibited sensitized strain, primary screen (AID 1298).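 Also: 0% = DMSO untreated cells without growth and 100% = 10 µM 1-NA-PP1 full growth; higher means more yeast growth rescued from 5-FOA killing.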 The note with it: S. cerevisiae cbk1-as DSE1-URA3 strain, 5-FOA growth OD615, 2 d; at 50 µM; hits give high values.

A number with no mark means an inactive call. Records with an inconclusive call do not appear. Calls of active or inactive are those of the source.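 The calls were made as follows, unless noted: active = RAM network inhibition above 8.4% in each of two replicates, 3 SD over the compound average; inconclusive = above 8.4% inhibition in only one replicate; inactive = 8.4% inhibition or less in each replicate.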

Consider 24 compounds from PubChem BioAssay.

For `O=C1c2ccccc2C(O)N1Cc1ccco1` (stereo not drawn), the figures for the growth inhibition in assay [1] and in assay [2] were 5.97% and -0.555%, respectively. In addition, in assay [3], the viability increase is -2.36%. Moreover, the results for the viability in assay [4] and in assay [5] were 93.6% and 94.6%, respectively. The inhibition in assay [6] was 0.695%. Further, the RAM network inhibition in assay [7] was 0.68%.

With `CCn1c(SCC(=O)Nc2ccccc2C(=O)OC)nc2c1c(=O)n(C)c(=O)n2C`, the growth inhibition in assay [1] was -6.03%; in assay [2] it was -4.93%. Besides, the viability increase in assay [3] was -3.55%. In addition, the viability in assay [4] was 92%; in assay [5] it was 86.6%. For the same compound, the inhibition in assay [6] was 3.68%. The RAM network inhibition in assay [7] was 5.2%.

Turning to `COCCn1c(SCC(=O)Nc2ccccc2)nc2c1c(=O)[nH]c(=O)n2C`, the growth inhibition in assay [1] is 1.17%; in assay [2], -4.34%. Besides, the viability increase in assay [3] was 1.21%. Further, the viability is 102% in assay [4] and 95.5% in assay [5]. Besides, in assay [6], the inhibition is 1.67%. Moreover, the RAM network inhibition in assay [7] is 1.25%.

Consider `Cc1ccc(N2C(=O)c3ccccc3C2Nc2ccccc2F)nc1` (stereo not drawn), for which the results for the growth inhibition in assay [1] and in assay [2] were -7.38% and -1.2%, respectively. Moreover, in assay [3], the viability increase was -1.31%. The viability is 88.3% in assay [4] and 90.8% in assay [5]. Further, the inhibition in assay [6] was 2.46%. The RAM network inhibition in assay [7] was 10.5%.

On to `COc1ccc(OC)c(NC(=O)Nc2ccccc2C)c1`, for which the growth inhibition was -3.12% in assay [1] and -16.3% in assay [2]. The viability increase in assay [3] is -3.16%. Also, the viability in assay [4] was 102%; in assay [5] it was 95.9%. For the same compound, the inhibition in assay [6] is 1.13%. The RAM network inhibition in assay [7] was 1.79%.

Consider `COc1ccccc1NC=C1C(=O)OC(C)(C)OC1=O`, for which the growth inhibition in assay [1] is -17.5%; in assay [2] it was -7.71%. Further, the viability increase in assay [3] is -2.6%. Further, the viability was 91% in assay [4] and 101% in assay [5]. The inhibition in assay [6] is 0.955%. In assay [7], the RAM network inhibition is 2.48%.

As for `O=C(COc1ccccc1F)c1ccc(O)cc1O`, the growth inhibition in assay [1] is -0.53%; in assay [2], 3.7%. In assay [3], the viability increase is 1.2%. Also, the viability is 101% in assay [4] and 106% in assay [5]. Besides, in assay [6], the inhibition was 0.25%. The RAM network inhibition in assay [7] is -1.69%.

As to `C=CCC(=O)OCC(=O)Nc1ccc(Oc2ccccc2)cc1`, the growth inhibition in assay [1] was 6.73%; in assay [2], 5%. Also, in assay [3], the viability increase is -5.15%. Further, the viability in assay [4] is 94.2%; in assay [5], 94.1%. Moreover, in assay [6], the inhibition is -0.25%. Also, in assay [7], the RAM network inhibition is -0.31%.

For `CCOc1ccccc1NC(=O)CSc1nnc(Cn2c(=O)sc3ccccc32)n1C`, the growth inhibition in assay [1] was -8.96%; in assay [2] it was 9.08%. In assay [3], the viability increase is -2.73%. The viability was 91.5% in assay [4] and 92% in assay [5]. In addition, the inhibition in assay [6] is 1.48%. The RAM network inhibition in assay [7] was 2.49%.

With `CCn1c(N2CCC(C)CC2)nc2c1c(=O)n(C)c(=O)n2C`, the growth inhibition in assay [1] is -10.5%; in assay [2], 1.69%. The viability increase in assay [3] was -0.88%. Also, the viability in assay [4] was 92.9%; in assay [5], 85%. In addition, the inhibition in assay [6] was 1.12%. In addition, in assay [7], the RAM network inhibition was 0.06%.

On to `c1ccc(C2NCCn3cccc32)cc1` (stereo not drawn), for which the growth inhibition in assay [1] is -8.84%; in assay [2] it was -13.7%. Besides, the viability increase in assay [3] is -2.82%. Besides, the viability in assay [4] was 99%; in assay [5] it was 98%. Moreover, the inhibition in assay [6] was 0.21%. In addition, in assay [7], the RAM network inhibition is 2.74%.

In the case of `COCCNc1cc(C)nc2c(-c3ccccc3OC)c(C)nn12`, the growth inhibition in assay [1] is -1.17%; in assay [2], 4.02%. Besides, the viability increase in assay [3] is -2.38%. In addition, the viability was 97.2% in assay [4] and 94.2% in assay [5]. For the same compound, in assay [6], the inhibition was 1.74%. Besides, the RAM network inhibition in assay [7] is 0.56%.

For `CCCOC(=O)C1C2C=CC3(CN(c4ccc(Cl)c(F)c4)C(=O)C13)O2` (stereo not drawn), the growth inhibition was 4.25% in assay [1] and 0.67% in assay [2]. In assay [3], the viability increase was -2.67%. The viability in assay [4] is 93.4%; in assay [5], 86.5%. For the same compound, in assay [6], the inhibition is -0.06%. The RAM network inhibition in assay [7] was 1.54%.

Turning to `CC(Sc1ccc2nnc(-c3ccc(F)cc3)n2n1)C(=O)O` (stereo not drawn), the growth inhibition is 8.21% in assay [1] and 52.5% (active) in assay [2]. Further, the viability increase in assay [3] is -1.09%. The viability in assay [4] was 100%; in assay [5], 94.2%. The inhibition in assay [6] is 1.28%. Further, the RAM network inhibition in assay [7] is 1.27%.

As to `Brc1cccc(-c2nnc3sc(CNC4CCCC4)cn23)c1`, the growth inhibition is -6.88% in assay [1] and 5.62% in assay [2]. Also, the viability increase in assay [3] was -0.97%. In addition, the viability in assay [4] was 95.7%; in assay [5] it was 89.6%. Further, in assay [6], the inhibition was 1.56%. In assay [7], the RAM network inhibition is 3.26%.

Regarding `O=C(NCCCN1CCOCC1)C1CCC(=O)N1CCc1ccccc1` (stereo not drawn), the growth inhibition in assay [1] was -0.765%; in assay [2], -7.29%. Also, in assay [3], the viability increase was -0.18%. Further, the values for the viability in assay [4] and in assay [5] were 103% and 96.7%, respectively. The inhibition in assay [6] was 3.66%. Besides, the RAM network inhibition in assay [7] was 0.63%.

For the compound `COc1cccc(C2(O)CCN(C(=O)c3cccs3)CC2)c1`, the growth inhibition was -9.43% in assay [1] and 6.06% in assay [2]. In addition, the viability increase in assay [3] was 0.71%. Moreover, the viability in assay [4] is 91.5%; in assay [5], 97%. Also, the inhibition in assay [6] was 1.58%. Further, the RAM network inhibition in assay [7] was 5.17%.

As to `COc1ccc(N2CCN(C(=O)C3CCCN(S(=O)(=O)c4cccc5cccnc45)C3)CC2)cc1` (stereo not drawn), the growth inhibition in assay [1] was 7.46%; in assay [2], -2.35%. In assay [3], the viability increase was -3.75%. The viability in assay [4] was 69.6%; in assay [5] it was 68.2%. Besides, in assay [6], the inhibition was 0.045%. The RAM network inhibition in assay [7] was 2.71%.

Consider `Cc1onc(-c2ccccc2Cl)c1C(=O)NCc1ccc2c(c1)cc(C)n2C`, for which the growth inhibition was -6.07% in assay [1] and -12.7% in assay [2]. Moreover, the viability increase in assay [3] is -3.02%. Moreover, the viability in assay [4] is 95.5%; in assay [5], 84.6%. The inhibition in assay [6] is 1.93%. In assay [7], the RAM network inhibition was 5.14%.

With `Cc1c(NC(=O)c2ccc(F)cc2)c(=O)n(-c2ccccc2)n1C`, the growth inhibition in assay [1] is -15.9%; in assay [2], -7.79%. Moreover, the viability increase in assay [3] was -2.08%. Moreover, the viability is 106% in assay [4] and 96.6% in assay [5]. For the same compound, the inhibition in assay [6] was 1.34%. Besides, in assay [7], the RAM network inhibition is 1.21%.

Regarding `Cc1cc(C)c(C#N)c(SCC(=O)c2cccs2)n1`, the values for the growth inhibition in assay [1] and in assay [2] were -9.34% and 1.01%, respectively. Also, the viability increase in assay [3] is -4.41%. In addition, the viability is 78% in assay [4] and 84.8% in assay [5]. Also, the inhibition in assay [6] is 1.6%. The RAM network inhibition in assay [7] is 0.97%.

For the compound `CCn1c(CNC(=O)c2ccc(OC)cc2)nnc1SC`, the growth inhibition is -3.98% in assay [1] and 3.58% in assay [2]. In addition, the viability increase in assay [3] is -1.74%. The viability is 90.6% in assay [4] and 91.9% in assay [5]. Further, the inhibition in assay [6] was 1.44%. Also, in assay [7], the RAM network inhibition was 4.37%.

As for `c1nc2nc3c(c(N4CCOCC4)n2n1)CCCC3`, the values for the growth inhibition in assay [1] and in assay [2] were -6.33% and 11.4%, respectively. The viability increase in assay [3] is -1.47%. Moreover, the viability in assay [4] is 103%; in assay [5], 99.7%. Moreover, the inhibition in assay [6] was 0.645%. In addition, the RAM network inhibition in assay [7] was 0.44%.

`CN=C(NC)SC1CC(=O)N(c2ccccc2)C1=O` (stereo not drawn): the growth inhibition in assay [1] is -8.98%; in assay [2], -4.91%. Further, the viability increase in assay [3] was 1.47%. Moreover, the viability in assay [4] is 109%; in assay [5], 101%. In addition, the inhibition in assay [6] is 0.305%. The RAM network inhibition in assay [7] is 1.02%.
